# This excerpt belongs to a sample that is enriched for hits.
# HSF1 activator: HSF-1 activators, primary screen, NIH3T3-HGL cells, MG132 stress, luminescence, single point. AID 504408, 2011. hit rate 1.7% among 300,000. activation, % at 9 µM. NIH3T3-HGL HSF-1 luciferase reporter, 8 h; 100% = twice DMSO control signal;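 active = mean replicate activation of at least 50% with a set share of replicates each reaching 50%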;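 note: 0% = median of the neutral control wells and 100% = twice that signal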
# HSF1 inh: HSF1 inhibitors in luciferase reporter cells, primary screen, cell-based, NIH3T3, luminescence; NIH3T3-HGL HSE-luciferase, MG132-induced, luminescence 8 h; hits give low values; hit rate 0.77% among 300,000; activity change, negative = inhibition, % at 7.5 µM (by protocol);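 active = more than half of replicate wells show activity change below -50%, luminescence cut by over half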;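 note: luciferase reports HSF-1 transcriptional activity via heat shock element; 0% = median of DMSO wells and -100% = zero luminescence signal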
# T cruzi repl: inhibitors of intracellular T. cruzi growth, primary screen, luminescence, NIH3T3 host cells; inhibition, % (concentration not given with the values); hit rate 1.4% among 300,000; T. cruzi beta-gal in NIH3T3, 90 h;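 active = mean inhibition across valid replicates above about 55%, limit read from the data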;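 note: signal also drops with host cell toxicity which is not excluded here; 0% = plate median of DMSO wells and 100% = zero luminescence signal; higher percent means less beta-gal luminescence so fewer parasites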
#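 Assay system: NIH/3T3 fibroblasts plus reporter T. cruzi. Amount: NIH/3T3 cells, 5,000 per well. Buffer or medium: DMEM, 2% fetal bovine serum. Doses: compound pinned at 50 nL/well, DMSO. Schedule: ≥90 h infection period, 3 h prior cell attachment. Signal: luminescent β-galactosidase signal after 60 min lysis. Read-out: parasite load inhibition, %.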
# Hsp70 act: Hsp70 transcriptional activators, primary screen, cell-based, HeLa, Hsp70 promoter luciferase, luminescence, 10 µM | hit rate 0.04% among 200,000 | HeLa Hsp70 promoter luciferase reporter; scaled: vehicle 0, proteasome-inhibitor control 100% | activation, % at 10 µM;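 active = activation above the mean across all tested compounds plus 3 SD, cutoff set per campaign, cut at about 5.5% in these data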;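 note: 100% = MG132 at 30 µM as the positive control and 0% = DMSO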
# L major viab: Leishmania major promastigote growth inhibition, primary screen | inhibition, % at 10 µM | AID 1063, 2008 | Leishmania major promastigotes, resazurin fluorescence viability | hit rate 9% among 200,000; in the data active = inhibition above about 50%;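 note: promastigotes grown with compound for 44 hours at 28 °C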
# Starred values were filed as active, the others as inactive; nt = not tested or not shown.
SMILES,HSF1 activator,HSF1 inh,T cruzi repl,Hsp70 act,L major viab
COc1cccc(CNS(=O)(=O)/C=C/c2ccc3c(c2)OCO3)c1,28,2,-4,0,-5
Cc1c(Cl)cccc1NC(=O)CCCn1cnc([N+](=O)[O-])n1,5,0,56*,0,50
CCCCNC(=O)CSc1cc(=O)n(C)c2ccccc12,1,0,-9,0,-3
Cc1cc(C)nc(N/N=C2/CCCC/C2=C\c2ccccc2)n1,15,15,70*,0,100*
Cc1ccc(C(=O)Nc2ccc(Cc3ccncc3)cc2)cc1[N+](=O)[O-],2,0,47,0,22
COc1ccc2c(c1)c1ncn(CCCN3CCOCC3)c(=O)c1n2C,0,4,24,1,55*
CN(C)CCC1Sc2ccccc2Oc2ccccc21 (stereo not given),6,-1,26,0,100*
O=C(NC1CCCCCC1)C1CCN(S(=O)(=O)c2ccccc2)CC1,55*,8,-1,0,13
Cc1noc(C)c1S(=O)(=O)N1CCC(C(=O)N2CCN(c3ccccc3Cl)CC2)CC1,44,0,0,0,97*
CC(C)(C)c1cc(NC(=O)c2cccc(S(=O)(=O)N3CCOCC3)c2)no1,-5,-5,-6,0,40
Cc1nccn1CCC(=O)Nc1ccc(Cl)cc1,-4,0,-9,0,-10
COc1ccccc1NC(=S)N/N=C/c1ccc(O)cc1,81*,40,-10,0,-5
CCc1ccccc1N(CC(=O)N1CCCC1)S(C)(=O)=O,-65,-56*,-2,nt,nt
COc1ccc(N(/N=C2\Sc3ccccc3C2=O)C(C)=O)cc1,60*,26,-16,0,1
N#C/C(=C\c1ccc2c(c1)OCCO2)C(=O)Nc1ccc(C(=O)O)cc1,-16,-2,-14,nt,nt
Cc1cc(C)c2cc(CN(CC3CCCO3)S(=O)(=O)c3ccc4c(c3)OCCO4)c(=O)[nH]c2c1 (stereo not given),62*,28,24,0,11
CCN1CCn2c3c(c4cc(Cl)ccc42)CCCC31 (stereo not given),5,4,31,0,54*
COc1ccc(N(CC(=O)N2CCN(Cc3ccccc3)CC2)S(C)(=O)=O)cc1Cl,0,-8,9,nt,nt
O=C(CSc1nc2cc(Cl)ccc2s1)Nc1cccc(S(=O)(=O)N2CCOCC2)c1,-63,-54*,3,0,22
CC(=O)C(Cc1ccccc1)NC(=O)CN1CCN(Cc2ccccc2)CC1 (stereo not given),22,2,9,0,65*
CCN1CCCC1CNCc1ccc(OCc2ccc(Cl)nc2)c(OC)c1 (stereo not given),-11,-2,12,nt,nt
CCOC(=O)c1cc(CC)sc1/N=C/C1C(=O)CCCC1=O,-5,-2,3,0,-13
CCCCCCCCCCCC(=O)c1c(O)cccc1O,51*,20,-21,0,-6
CCC(=O)Nc1cccc(C(=O)/C=C/c2cc(Br)ccc2OC)c1,3,-1,21,1,100*
COc1cccc(-c2nnc(-c3ccco3)o2)c1,74*,43,-3,0,-4
SMILES,HSF1 activator,HSF1 inh,T cruzi repl,Hsp70 act,L major viab
O=C(COc1ccc([N+](=O)[O-])cc1)N(Cc1cccs1)C1CCS(=O)(=O)C1 (stereo not given),29,9,15,nt,nt
C=CCNCCOCCOc1ccc(C)cc1Br,26,-8,56*,-1,99*
Cc1ccc(NC(=O)COC(=O)C2CC(=O)N(Cc3ccccc3)C2)cc1F (stereo not given),6,-4,-6,0,-1
CC1=NN(c2nc(-c3ccc(C)cc3)cs2)C(=O)C1N=Nc1cccc(C)c1 (stereo not given),-4,0,-16,0,86*
Cn1c(CNc2cccc(Cl)c2)nnc1SCC#N,73*,27,-1,0,-2
CC(=O)C(N=Nc1ccccc1)(Sc1nnc(-c2ccccc2)n1-c1ccccc1)C(C)=O,15,11,25,0,19

# Assay outcomes: PubChem, several laboratories
